Measured values from article PMC10915797 (Molecular Pharmaceutics, 2024).

What was measured:
[1] = target: recombinant human PD-L1 protein (Homo sapiens, UniProt Q9NZQ7); experiment: SPR binding affinity; conditions: read-out: Kd (dissociation rate constant)
Summary of the method: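 SPR on a CM5 chip at 25 °C. Recombinant human PD-L1 immobilised; surface blocked at pH 8.5. Peptide in HEPES-buffered saline (pH 7.2–7.4, 0.005% P20) at seven concentrations, 1.5625–100 nM, injected at 10 μL/min: 120 s association, 360 s dissociation. Regenerated with glycine pH 2.0 for 15 s. Blank-subtracted sensorgrams fitted to give the dissociation rate constant.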

[2] = target: recombinant murine PD-L1 protein (Mus musculus, UniProt Q9EP73); experiment: SPR binding affinity; conditions: read-out: Kd (dissociation rate constant)
Sequence of recombinant murine PD-L1 protein (Q9EP73 19-290): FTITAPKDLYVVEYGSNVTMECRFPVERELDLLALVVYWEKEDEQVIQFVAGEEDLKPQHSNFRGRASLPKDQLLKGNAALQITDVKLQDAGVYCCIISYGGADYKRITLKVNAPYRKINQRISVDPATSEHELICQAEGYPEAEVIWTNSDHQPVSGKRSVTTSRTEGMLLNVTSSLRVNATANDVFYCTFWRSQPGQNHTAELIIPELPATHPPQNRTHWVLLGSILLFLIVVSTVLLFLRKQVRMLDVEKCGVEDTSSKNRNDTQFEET

U87MG cells = experiment: Blocking of tracer cell binding by PD-L1 antibodies; assay type: cell-based, human; conditions: U87MG cells pre-incubated with 50 nM antibody, 4 °C, 30 min, then tracer 30 min
Summary of the method: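 U87MG cells (1 × 10^6 per sample, n = 3) pre-incubated with PBS or 50 nM PD-L1 monoclonal antibody, 4 °C, 30 min, then given 0.1 μCi Al[18F]F-NOTA-PCP1 at 4 °C for 30 min. Washed three times with PBS–0.1% Tween-20. Bound radioactivity gamma-counted and expressed as %ID. Compared with PBS-treated cells by unpaired two-tailed t test.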

U87MG tumors = experiment: Micro-PET/CT target engagement of PD-L1 antibodies; assay type: in vivo, BALB/c nude mice; conditions: U87MG model
Summary of the method: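 Female BALB/c nude mice (6–8 weeks, 18.0–23.0 g) carried subcutaneous right-flank U87MG xenografts (6 × 10^6 cells) grown to 100–300 mm3. Atezolizumab given at 0.05–20 mg/kg (n = 3). Imaged 24 or 120 h later: 6.0 ± 0.91 MBq tracer via tail vein, micro-PET/CT at 2 h post-injection under 1.5–2% isoflurane. 3D-OSEM/OP-MAP reconstruction with attenuation correction; manual tumour ROIs; uptake as %ID/cc.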

Sequence of recombinant human PD-L1 protein (Q9NZQ7 19-290): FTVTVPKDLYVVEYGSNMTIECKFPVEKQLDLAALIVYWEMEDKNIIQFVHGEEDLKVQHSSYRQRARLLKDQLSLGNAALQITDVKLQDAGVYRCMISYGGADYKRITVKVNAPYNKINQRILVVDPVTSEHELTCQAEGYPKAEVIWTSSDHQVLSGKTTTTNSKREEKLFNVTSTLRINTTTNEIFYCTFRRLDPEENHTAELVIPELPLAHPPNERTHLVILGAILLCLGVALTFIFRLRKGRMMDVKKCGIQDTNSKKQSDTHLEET

Work on CCCC[C@H]1C(=O)N(C)[C@@H](CCCC)C(=O)N[C@@H](CCCNC(=O)CCOCCOCCOCCNC(=O)CN2CCN(CC(=O)O)CCN(CC(=O)O)CC2)C(=O)N[C@H](C(=O)NCC(N)=O)CSCC(=O)N[C@@H](Cc2ccc(O)cc2)C(=O)N(C)[C@@H](C)C(=O)N[C@@H](CC(N)=O)C(=O)N2CCC[C@H]2C(=O)N[C@@H](Cc2c[nH]cn2)C(=O)N[C@@H](CC(C)C)C(=O)N2C[C@H](O)C[C@H]2C(=O)N[C@@H](Cc2c[nH]c3ccccc23)C(=O)N[C@@H](CO)C(=O)N[C@@H](Cc2cn(C)c3ccccc23)C(=O)N1C [NOTA-PCP1] yielded a koff [1] of 0.000593 s⁻¹ and a koff [2] of 0.52 s⁻¹.

For AveMab: anti-PD-L1 monoclonal antibody, the “Al[^18F]F-NOTA-PCP1 cell uptake after antibody treatment” value (shortened to “Al[^18F]F-NOTA-PCP1 cell uptake”) (U87MG cells) was 1.40 ± 0.05 %ID.

For DurMab: anti-PD-L1 monoclonal antibody, the “Al[^18F]F-NOTA-PCP1 cell uptake” value (U87MG cells) was 1.34 ± 0.09 %ID.

AtzMab: anti-PD-L1 monoclonal antibody was tested, and the “Al[^18F]F-NOTA-PCP1 cell uptake” value (U87MG cells) was 1.26 ± 0.05 %ID, the “tumor Al[^18F]F-NOTA-PCP1 uptake on PET/CT after antibody” value (shortened to “tumor Al[^18F]F-NOTA-PCP1 uptake”) (U87MG tumors; AtzMab 0.05 mg/kg, at 120h, n = 3 (Figure 6B)) was 11.64 ± 1.13 %ID/cc and the “tumor Al[^18F]F-NOTA-PCP1 uptake” value (U87MG tumors; AtzMab 0.5 mg/kg, at 120h, n = 3 (Figure 6B)) was 6.17 ± 0.35 %ID/cc. The “tumor Al[^18F]F-NOTA-PCP1 uptake” value (U87MG tumors; AtzMab 5 mg/kg, 24 h, n = 3 (Figure 7B)) was 2.16 ± 0.20 %ID/cc, the “tumor Al[^18F]F-NOTA-PCP1 uptake” value (U87MG tumors; AtzMab 5 mg/kg, 120 h, n = 3 (Figure 7B)) was 6.91 ± 0.18 %ID/cc and the “tumor Al[^18F]F-NOTA-PCP1 uptake” value (U87MG tumors; AtzMab 20 mg/kg, 24 h, n = 3 (Figure 7B)) was 2.19 ± 0.13 %ID/cc. The “tumor Al[^18F]F-NOTA-PCP1 uptake” value (U87MG tumors; AtzMab 20 mg/kg, 120 h, n = 3 (Figure 7B)) was 2.29 ± 0.04 %ID/cc and the “tumor Al[^18F]F-NOTA-PCP1 uptake” value (U87MG tumors; AtzMab 20 mg/kg, at 120h, n = 3 (Figure 6B)) was 2.02 ± 0.14 %ID/cc.
